Experimental data published in ChEMBL document CHEMBL1147809, “Tumor-cell-targeted methionine-enkephalin analogues containing unnatural amino acids: design, synthesis, and in vitro antitumor activity” (2006).

system: HeLa; assay: Antiproliferative activity against human HeLa cell line at 1000 uM relative to control; type: functional
Summary of the method: (§1)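 Cells from ATCC grown as monolayers in DMEM with 10% FBS, 2 mM glutamine, penicillin/streptomycin, 37 °C, 5% CO2. Seeded at 2 × 10^4 cells/mL, and after 24 h the medium was replaced with fresh medium containing compound (water/10% DMSO stock, PBS working dilutions 10^-3 to 10^-6 M). Exposure was 72 h, then MTT read-out. Growth % = (A_peptide − A_blank)/(A_control − A_blank) × 100, with inhibition taken relative to untreated cells. Values are means of three experiments run in triplicate.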

Point of comparison: N[C@@H](Cc1ccc(O)cc1)C(=O)N[C@H](C(=O)O)C1C2CC3CC(C2)CC1C3 (stereo not given in full), inhibition at 1000 µM 14.8%. Against it:
- N[C@@H](Cc1ccc(O)cc1)C(=O)N[C@H](C(=O)NCC(=O)O)C1C2CC3CC(C2)CC1C3 (stereo not given in full) — higher, 28.2%

system: HBL; assay: Antiproliferative activity against human HBL cell line at 10 uM relative to control; type: functional; summary of the method: as §1

Point of comparison: N[C@@H](Cc1ccc(O)cc1)C(=O)N[C@H](C(=O)NCC(=O)O)C1C2CC3CC(C2)CC1C3 (stereo not given in full), inhibition at 10 µM 2.9%. Against it:
- N[C@@H](Cc1ccc(O)cc1)C(=O)N[C@H](C(=O)O)C1C2CC3CC(C2)CC1C3 (stereo not given in full) — higher, 3.9%

system: HBL; assay: Antiproliferative activity against human HBL cell line at 100 uM relative to control; type: functional; summary of the method: as §1

For N[C@@H](Cc1ccc(O)cc1)C(=O)N[C@H](C(=O)NCC(=O)O)C1C2CC3CC(C2)CC1C3 (stereo not given in full), the inhibition at 100 µM was 5.9%.

system: HBL; assay: Antiproliferative activity against human HBL cell line at 1000 uM relative to control; type: functional; summary of the method: as §1

Point of comparison: N[C@@H](Cc1ccc(O)cc1)C(=O)N[C@H](C(=O)NCC(=O)O)C1C2CC3CC(C2)CC1C3 (stereo not given in full), inhibition at 1000 µM 17.9%. Against it:
- N[C@@H](Cc1ccc(O)cc1)C(=O)N[C@H](C(=O)O)C1C2CC3CC(C2)CC1C3 (stereo not given in full) — lower, 7.3%

system: HT-29; assay: Antiproliferative activity against human HT29 cell line at 10 uM relative to control; type: functional; summary of the method: as §1

Point of comparison: N[C@@H](Cc1ccc(O)cc1)C(=O)N[C@H](C(=O)NCC(=O)O)C1C2CC3CC(C2)CC1C3 (stereo not given in full), inhibition at 10 µM 7.4%. Against it:
- N[C@@H](Cc1ccc(O)cc1)C(=O)N[C@H](C(=O)O)C1C2CC3CC(C2)CC1C3 (stereo not given in full) — higher, 8.9%

system: HT-29; assay: Antiproliferative activity against human HT29 cell line at 100 uM relative to control; type: functional; summary of the method: as §1

Point of comparison: N[C@@H](Cc1ccc(O)cc1)C(=O)N[C@H](C(=O)O)C1C2CC3CC(C2)CC1C3 (stereo not given in full), inhibition at 100 µM 3.4%. Against it:
- N[C@@H](Cc1ccc(O)cc1)C(=O)N[C@H](C(=O)NCC(=O)O)C1C2CC3CC(C2)CC1C3 (stereo not given in full) — higher, 9.5%

system: HT-29; assay: Antiproliferative activity against human HT29 cell line at 1000 uM relative to control; type: functional; summary of the method: as §1

Point of comparison: N[C@@H](Cc1ccc(O)cc1)C(=O)N[C@H](C(=O)O)C1C2CC3CC(C2)CC1C3 (stereo not given in full), inhibition at 1000 µM 20.8%. Against it:
- N[C@@H](Cc1ccc(O)cc1)C(=O)N[C@H](C(=O)NCC(=O)O)C1C2CC3CC(C2)CC1C3 (stereo not given in full) — lower, 15.7%

system: SW-620; assay: Antiproliferative activity against human SW620 cell line at 10 uM relative to control; type: functional; summary of the method: as §1

Point of comparison: N[C@@H](Cc1ccc(O)cc1)C(=O)N[C@H](C(=O)O)C1C2CC3CC(C2)CC1C3 (stereo not given in full), inhibition at 10 µM 21.9%. Against it:
- N[C@@H](Cc1ccc(O)cc1)C(=O)N[C@H](C(=O)NCC(=O)O)C1C2CC3CC(C2)CC1C3 (stereo not given in full) — lower, 20.4%

system: SW-620; assay: Antiproliferative activity against human SW620 cell line at 100 uM relative to control; type: functional; summary of the method: as §1

Point of comparison: N[C@@H](Cc1ccc(O)cc1)C(=O)N[C@H](C(=O)NCC(=O)O)C1C2CC3CC(C2)CC1C3 (stereo not given in full), inhibition at 100 µM 14.4%. Against it:
- N[C@@H](Cc1ccc(O)cc1)C(=O)N[C@H](C(=O)O)C1C2CC3CC(C2)CC1C3 (stereo not given in full) — lower, 11.8%

system: SW-620; assay: Antiproliferative activity against human SW620 cell line at 1000 uM relative to control; type: functional; summary of the method: as §1

Point of comparison: N[C@@H](Cc1ccc(O)cc1)C(=O)N[C@H](C(=O)NCC(=O)O)C1C2CC3CC(C2)CC1C3 (stereo not given in full), inhibition at 1000 µM 23.4%. Against it:
- N[C@@H](Cc1ccc(O)cc1)C(=O)N[C@H](C(=O)O)C1C2CC3CC(C2)CC1C3 (stereo not given in full) — lower, 17.9%

system: Caco-2; assay: Antiproliferative activity against human Caco-2 cell line at 10 uM relative to control; type: functional; summary of the method: as §1

Point of comparison: N[C@@H](Cc1ccc(O)cc1)C(=O)N[C@H](C(=O)NCC(=O)O)C1C2CC3CC(C2)CC1C3 (stereo not given in full), inhibition at 10 µM 4.2%. Against it:
- N[C@@H](Cc1ccc(O)cc1)C(=O)N[C@H](C(=O)O)C1C2CC3CC(C2)CC1C3 (stereo not given in full) — higher, 16.5%

system: Caco-2; assay: Antiproliferative activity against human Caco-2 cell line at 100 uM relative to control; type: functional; summary of the method: as §1

Point of comparison: N[C@@H](Cc1ccc(O)cc1)C(=O)N[C@H](C(=O)O)C1C2CC3CC(C2)CC1C3 (stereo not given in full), inhibition at 100 µM 8.4%. Against it:
- N[C@@H](Cc1ccc(O)cc1)C(=O)N[C@H](C(=O)NCC(=O)O)C1C2CC3CC(C2)CC1C3 (stereo not given in full) — lower, 6.4%

system: Caco-2; assay: Antiproliferative activity against human Caco-2 cell line at 1000 uM relative to control; type: functional; summary of the method: as §1

Point of comparison: N[C@@H](Cc1ccc(O)cc1)C(=O)N[C@H](C(=O)NCC(=O)O)C1C2CC3CC(C2)CC1C3 (stereo not given in full), inhibition at 1000 µM 6.2%. Against it:
- N[C@@H](Cc1ccc(O)cc1)C(=O)N[C@H](C(=O)O)C1C2CC3CC(C2)CC1C3 (stereo not given in full) — higher, 14.5%

system: MCF7; assay: Antiproliferative activity against human MCF7 cell line at 10 uM relative to control; type: functional
Summary of the method: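 MTT assay on monolayer cells grown in DMEM with 10% FBS, 2 mM glutamine, penicillin and streptomycin, at 37 °C in 5% CO2. Cells were plated at 2 × 10^4 cells/mL on day 0. After 24 h the medium was replaced with fresh medium containing compound (working dilutions in PBS from 10% DMSO/water stock), then incubated 72 h. Percent growth inhibition was calculated against untreated cells after blank subtraction. Values are means of three experiments run in triplicate.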

N[C@@H](Cc1ccc(O)cc1)C(=O)N[C@H](C(=O)O)C1C2CC3CC(C2)CC1C3 (stereo not given in full) showed an inhibition at 10 µM of 1.1%.

system: MCF7; assay: Antiproliferative activity against human MCF7 cell line at 100 uM relative to control; type: functional; summary of the method: as §1

Work on N[C@@H](Cc1ccc(O)cc1)C(=O)N[C@H](C(=O)O)C1C2CC3CC(C2)CC1C3 (stereo not given in full) yielded an inhibition at 100 µM of 1.2%.

system: MCF7; assay: Antiproliferative activity against human MCF7 cell line at 1000 uM relative to control; type: functional; summary of the method: as §1

Point of comparison: N[C@@H](Cc1ccc(O)cc1)C(=O)N[C@H](C(=O)O)C1C2CC3CC(C2)CC1C3 (stereo not given in full), inhibition at 1000 µM 17.8%. Against it:
- N[C@@H](Cc1ccc(O)cc1)C(=O)N[C@H](C(=O)NCC(=O)O)C1C2CC3CC(C2)CC1C3 (stereo not given in full) — higher, 21.2%

system: HEp-2; assay: Antiproliferative activity against human HEp2 cell line at 10 uM relative to control; type: functional; summary of the method: as §1

Point of comparison: N[C@@H](Cc1ccc(O)cc1)C(=O)N[C@H](C(=O)O)C1C2CC3CC(C2)CC1C3 (stereo not given in full), inhibition at 10 µM 6.4%. Against it:
- N[C@@H](Cc1ccc(O)cc1)C(=O)N[C@H](C(=O)NCC(=O)O)C1C2CC3CC(C2)CC1C3 (stereo not given in full) — lower, 2%

system: HEp-2; assay: Antiproliferative activity against human HEp2 cell line at 100 uM relative to control; type: functional; summary of the method: as §1

Point of comparison: N[C@@H](Cc1ccc(O)cc1)C(=O)N[C@H](C(=O)NCC(=O)O)C1C2CC3CC(C2)CC1C3 (stereo not given in full), inhibition at 100 µM 18.8%. Against it:
- N[C@@H](Cc1ccc(O)cc1)C(=O)N[C@H](C(=O)O)C1C2CC3CC(C2)CC1C3 (stereo not given in full) — lower, 8.2%

system: HEp-2; assay: Antiproliferative activity against human HEp2 cell line at 1000 uM relative to control; type: functional; summary of the method: as §1

Point of comparison: N[C@@H](Cc1ccc(O)cc1)C(=O)N[C@H](C(=O)O)C1C2CC3CC(C2)CC1C3 (stereo not given in full), inhibition at 1000 µM 21.2%. Against it:
- N[C@@H](Cc1ccc(O)cc1)C(=O)N[C@H](C(=O)NCC(=O)O)C1C2CC3CC(C2)CC1C3 (stereo not given in full) — higher, 26.7%

system: HeLa; assay: Antiproliferative activity against human HeLa cell line at 10 uM relative to control; type: functional; summary of the method: as §1

Point of comparison: N[C@@H](Cc1ccc(O)cc1)C(=O)N[C@H](C(=O)NCC(=O)O)C1C2CC3CC(C2)CC1C3 (stereo not given in full), inhibition at 10 µM 7.3%. Against it:
- N[C@@H](Cc1ccc(O)cc1)C(=O)N[C@H](C(=O)O)C1C2CC3CC(C2)CC1C3 (stereo not given in full) — lower, 6.1%

system: HeLa; assay: Antiproliferative activity against human HeLa cell line at 100 uM relative to control; type: functional; summary of the method: as §1

Point of comparison: N[C@@H](Cc1ccc(O)cc1)C(=O)N[C@H](C(=O)O)C1C2CC3CC(C2)CC1C3 (stereo not given in full), inhibition at 100 µM 3.1%. Against it:
- N[C@@H](Cc1ccc(O)cc1)C(=O)N[C@H](C(=O)NCC(=O)O)C1C2CC3CC(C2)CC1C3 (stereo not given in full) — higher, 9.9%

system: SW-620; assay: Antiproliferative activity against human SW620 cell line at 1 uM relative to control; type: functional; summary of the method: as §1

Point of comparison: N[C@@H](Cc1ccc(O)cc1)C(=O)N[C@H](C(=O)NCC(=O)O)C1C2CC3CC(C2)CC1C3 (stereo not given in full), inhibition at 1 µM 13.6%. Against it:
- N[C@@H](Cc1ccc(O)cc1)C(=O)N[C@H](C(=O)O)C1C2CC3CC(C2)CC1C3 (stereo not given in full) — lower, 10.5%

system: Caco-2; assay: Antiproliferative activity against human Caco-2 cell line at 1 uM relative to control; type: functional; summary of the method: as §1

Point of comparison: N[C@@H](Cc1ccc(O)cc1)C(=O)N[C@H](C(=O)NCC(=O)O)C1C2CC3CC(C2)CC1C3 (stereo not given in full), inhibition at 1 µM 2.2%. Against it:
- N[C@@H](Cc1ccc(O)cc1)C(=O)N[C@H](C(=O)O)C1C2CC3CC(C2)CC1C3 (stereo not given in full) — higher, 3.7%

system: HEp-2; assay: Antiproliferative activity against human HEp2 cell line at 1 uM relative to control; type: functional; summary of the method: as §1

Point of comparison: N[C@@H](Cc1ccc(O)cc1)C(=O)N[C@H](C(=O)O)C1C2CC3CC(C2)CC1C3 (stereo not given in full), inhibition at 1 µM 6.2%. Against it:
- N[C@@H](Cc1ccc(O)cc1)C(=O)N[C@H](C(=O)NCC(=O)O)C1C2CC3CC(C2)CC1C3 (stereo not given in full) — lower, 2.7%

system: HeLa; assay: Antiproliferative activity against human HeLa cell line at 1 uM relative to control; type: functional; summary of the method: as §1

Point of comparison: N[C@@H](Cc1ccc(O)cc1)C(=O)N[C@H](C(=O)O)C1C2CC3CC(C2)CC1C3 (stereo not given in full), inhibition at 1 µM 7.5%. Against it:
- N[C@@H](Cc1ccc(O)cc1)C(=O)N[C@H](C(=O)NCC(=O)O)C1C2CC3CC(C2)CC1C3 (stereo not given in full) — higher, 9.8%

system: HBL; assay: Antiproliferative activity against human HBL cell line at 1 uM relative to control; type: functional; summary of the method: as §1

Work on N[C@@H](Cc1ccc(O)cc1)C(=O)N[C@H](C(=O)NCC(=O)O)C1C2CC3CC(C2)CC1C3 (stereo not given in full) yielded an inhibition at 1 µM of 1.6%.

system: HT-29; assay: Antiproliferative activity against human HT29 cell line at 1 uM relative to control; type: functional; summary of the method: as §1

Point of comparison: N[C@@H](Cc1ccc(O)cc1)C(=O)N[C@H](C(=O)NCC(=O)O)C1C2CC3CC(C2)CC1C3 (stereo not given in full), inhibition at 1 µM 5.4%. Against it:
- N[C@@H](Cc1ccc(O)cc1)C(=O)N[C@H](C(=O)O)C1C2CC3CC(C2)CC1C3 (stereo not given in full) — lower, 4.9%
